Where only a bound is given, the exact number is not on record here.

What all share (type): cell-based
One assay concerns the target TLR4 (Homo sapiens, UniProt O00206). Kind of assay: Human PBMC cytokine secretion, TLR4 agonist. To be noted: human PBMCs; up to 10 μM; n = 5 donors. An outline of the steps:
(§1)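 Human PBMCs were pre-incubated 30 min with test compound, then stimulated with the respective TLR or IL-1R agonist at doses from earlier work. Cytokines in supernatants were quantified by immunoassay. Viability across the dose range was checked by CellTiter-Glo.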

The target in assay [1] is T1, TLR7 (Homo sapiens, UniProt Q9NYK1).
T1 sequence (Q9NYK1 27-1049): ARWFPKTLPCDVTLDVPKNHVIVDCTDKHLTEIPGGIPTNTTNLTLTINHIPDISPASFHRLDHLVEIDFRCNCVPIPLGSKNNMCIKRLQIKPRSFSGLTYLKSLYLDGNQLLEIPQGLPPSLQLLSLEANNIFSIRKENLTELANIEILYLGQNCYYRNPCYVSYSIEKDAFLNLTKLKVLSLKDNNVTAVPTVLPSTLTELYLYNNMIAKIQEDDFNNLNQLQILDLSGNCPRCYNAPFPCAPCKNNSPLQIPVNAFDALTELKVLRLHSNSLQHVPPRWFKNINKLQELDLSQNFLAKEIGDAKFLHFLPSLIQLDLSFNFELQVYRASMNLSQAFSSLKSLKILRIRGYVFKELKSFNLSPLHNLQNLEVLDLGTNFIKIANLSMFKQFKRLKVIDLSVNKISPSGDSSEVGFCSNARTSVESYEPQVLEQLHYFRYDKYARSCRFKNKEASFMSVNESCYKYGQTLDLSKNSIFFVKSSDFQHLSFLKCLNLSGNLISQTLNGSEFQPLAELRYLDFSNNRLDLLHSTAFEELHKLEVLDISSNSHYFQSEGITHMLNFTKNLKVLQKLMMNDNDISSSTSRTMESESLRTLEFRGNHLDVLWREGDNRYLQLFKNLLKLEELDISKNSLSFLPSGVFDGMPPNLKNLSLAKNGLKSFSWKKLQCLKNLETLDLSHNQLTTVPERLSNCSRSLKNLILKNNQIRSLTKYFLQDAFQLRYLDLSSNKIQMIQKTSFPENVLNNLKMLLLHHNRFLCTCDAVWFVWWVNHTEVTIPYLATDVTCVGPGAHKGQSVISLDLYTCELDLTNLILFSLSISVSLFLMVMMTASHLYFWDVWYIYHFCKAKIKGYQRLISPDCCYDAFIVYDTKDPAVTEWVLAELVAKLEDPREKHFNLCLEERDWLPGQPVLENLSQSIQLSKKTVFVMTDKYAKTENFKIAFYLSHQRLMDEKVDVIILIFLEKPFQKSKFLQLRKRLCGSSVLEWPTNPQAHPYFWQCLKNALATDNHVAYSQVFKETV
Description: Human PBMC assay, ssRNA-induced IFN-α. The settings on record: human PBMCs, mean ± SEM (n). An outline of the steps: as §1

The target of assay [2] is T2, TLR1/2 (Homo sapiens, UniProt O60603+Q15399). Description: Human PBMC cytokine secretion, TLR1/2 agonist. To be noted: human PBMCs; up to 10 μM; n = 5 donors, data not shown. In short, it runs like this:
as §1

In assay [3] the target is T1, TLR7. Kind of assay: Isolated human pDC assay, ssRNA-driven IFN-α. The settings on record: fixed dose of MHV370. An outline of the steps:
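pDCs were negatively enriched from PBMCs and resuspended in RPMI1640 with 10 ng/mL recombinant human IL-3. They were pre-treated 30 min with test compound or 0.25% v/v DMSO. Stimulation was 20 h at 37°C, 5% CO2 with ssRNA40 (10 μg/mL plus 25 μg/mL DOTAP) or ODN2216 (0.3 μM). IFN-α in supernatants was read by AlphaLisa; viability by CellTiter-Glo.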

For assay [4], the target named is T2, TLR1/2. Description: Ramos Blue reporter B cell line, Pam3CSK4 stimulation. To be noted: Ramos cells; up to 10 μM; n = 4, data not shown. An outline of the steps:
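Ramos Blue B reporter cells were pre-treated 30 min at 37°C, 5% CO2 with increasing concentrations of test compound or 0.25% v/v DMSO. They were then stimulated with the respective agonist, and reporter activity was read.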

For assay [5], the target named is TLR9 (Mus musculus, UniProt Q9EQU3). Description: Murine whole blood assay, ODN-IFN-α. An outline of the steps: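 Fresh human blood or 129/Sv mouse blood was taken into citrate and diluted 1:1 with RPMI1640. It was pre-incubated 30 min at 37°C, 5% CO2 with increasing concentrations of test compound or 0.25% v/v DMSO (final). Blood was then stimulated with TLR agonists at doses from earlier work, or with R848 (3 μM), and cytokines were quantified. Viability was checked by ATPlite luminescence.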
TLR9 (Mus musculus, UniProt Q9EQU3), sequence (Q9EQU3 26-1032): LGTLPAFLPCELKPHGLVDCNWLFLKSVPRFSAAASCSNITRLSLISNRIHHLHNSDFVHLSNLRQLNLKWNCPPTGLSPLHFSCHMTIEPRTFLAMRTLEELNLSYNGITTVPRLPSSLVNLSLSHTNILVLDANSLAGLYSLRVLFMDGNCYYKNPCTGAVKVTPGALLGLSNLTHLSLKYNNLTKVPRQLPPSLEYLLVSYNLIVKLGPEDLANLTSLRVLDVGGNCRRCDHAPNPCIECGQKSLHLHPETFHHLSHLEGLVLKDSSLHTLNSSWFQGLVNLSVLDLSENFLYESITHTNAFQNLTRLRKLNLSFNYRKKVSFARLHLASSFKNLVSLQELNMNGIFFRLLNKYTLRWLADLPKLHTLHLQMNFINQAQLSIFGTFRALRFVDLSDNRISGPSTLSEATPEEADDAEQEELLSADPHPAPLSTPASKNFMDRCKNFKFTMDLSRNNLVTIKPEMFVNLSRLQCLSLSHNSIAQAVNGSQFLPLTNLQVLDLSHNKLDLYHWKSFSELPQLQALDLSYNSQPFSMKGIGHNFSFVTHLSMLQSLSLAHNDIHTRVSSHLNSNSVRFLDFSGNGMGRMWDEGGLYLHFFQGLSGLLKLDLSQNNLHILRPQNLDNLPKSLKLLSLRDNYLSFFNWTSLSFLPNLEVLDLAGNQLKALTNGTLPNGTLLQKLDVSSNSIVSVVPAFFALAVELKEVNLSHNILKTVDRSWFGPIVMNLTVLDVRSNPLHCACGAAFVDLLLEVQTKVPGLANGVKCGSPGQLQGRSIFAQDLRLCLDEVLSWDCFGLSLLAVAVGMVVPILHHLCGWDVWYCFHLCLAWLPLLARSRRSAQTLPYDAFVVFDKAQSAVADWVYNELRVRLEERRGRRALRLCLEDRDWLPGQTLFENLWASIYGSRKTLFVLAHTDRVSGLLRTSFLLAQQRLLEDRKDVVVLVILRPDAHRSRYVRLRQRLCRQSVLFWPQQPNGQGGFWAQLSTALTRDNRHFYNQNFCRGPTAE

Assay [6] addresses T3, TLR9 (Homo sapiens, UniProt Q9NR96).
T3 sequence (Q9NR96 26-1032): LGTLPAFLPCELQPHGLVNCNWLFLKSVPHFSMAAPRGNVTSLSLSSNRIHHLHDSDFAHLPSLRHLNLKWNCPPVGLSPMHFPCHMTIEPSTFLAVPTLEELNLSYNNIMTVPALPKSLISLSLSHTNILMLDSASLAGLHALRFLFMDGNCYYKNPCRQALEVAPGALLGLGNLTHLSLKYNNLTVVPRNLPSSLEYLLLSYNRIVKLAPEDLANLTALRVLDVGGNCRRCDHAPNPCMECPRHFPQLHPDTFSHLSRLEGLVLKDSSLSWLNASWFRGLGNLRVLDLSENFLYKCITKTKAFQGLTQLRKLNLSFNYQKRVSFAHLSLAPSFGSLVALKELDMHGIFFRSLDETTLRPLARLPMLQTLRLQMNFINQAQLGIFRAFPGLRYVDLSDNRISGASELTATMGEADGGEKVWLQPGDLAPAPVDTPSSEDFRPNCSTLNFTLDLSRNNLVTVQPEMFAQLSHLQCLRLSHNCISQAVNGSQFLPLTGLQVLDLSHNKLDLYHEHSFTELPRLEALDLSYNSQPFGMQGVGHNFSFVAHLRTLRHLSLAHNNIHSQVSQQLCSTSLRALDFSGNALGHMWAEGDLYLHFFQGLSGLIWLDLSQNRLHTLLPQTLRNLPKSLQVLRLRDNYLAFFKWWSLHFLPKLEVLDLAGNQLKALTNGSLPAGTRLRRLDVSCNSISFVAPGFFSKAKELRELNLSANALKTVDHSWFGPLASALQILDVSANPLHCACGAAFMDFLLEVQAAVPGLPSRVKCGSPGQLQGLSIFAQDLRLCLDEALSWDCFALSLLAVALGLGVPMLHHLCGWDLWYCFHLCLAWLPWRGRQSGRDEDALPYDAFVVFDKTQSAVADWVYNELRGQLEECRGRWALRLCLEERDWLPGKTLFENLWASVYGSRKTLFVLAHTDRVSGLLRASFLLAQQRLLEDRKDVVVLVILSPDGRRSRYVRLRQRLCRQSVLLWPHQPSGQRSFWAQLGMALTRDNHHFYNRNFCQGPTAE
Kind of assay: Human PBMC assay, ODN2216-induced IFN-α. In short, it runs like this:
as §1

T2 sequence (Q15399 25-786): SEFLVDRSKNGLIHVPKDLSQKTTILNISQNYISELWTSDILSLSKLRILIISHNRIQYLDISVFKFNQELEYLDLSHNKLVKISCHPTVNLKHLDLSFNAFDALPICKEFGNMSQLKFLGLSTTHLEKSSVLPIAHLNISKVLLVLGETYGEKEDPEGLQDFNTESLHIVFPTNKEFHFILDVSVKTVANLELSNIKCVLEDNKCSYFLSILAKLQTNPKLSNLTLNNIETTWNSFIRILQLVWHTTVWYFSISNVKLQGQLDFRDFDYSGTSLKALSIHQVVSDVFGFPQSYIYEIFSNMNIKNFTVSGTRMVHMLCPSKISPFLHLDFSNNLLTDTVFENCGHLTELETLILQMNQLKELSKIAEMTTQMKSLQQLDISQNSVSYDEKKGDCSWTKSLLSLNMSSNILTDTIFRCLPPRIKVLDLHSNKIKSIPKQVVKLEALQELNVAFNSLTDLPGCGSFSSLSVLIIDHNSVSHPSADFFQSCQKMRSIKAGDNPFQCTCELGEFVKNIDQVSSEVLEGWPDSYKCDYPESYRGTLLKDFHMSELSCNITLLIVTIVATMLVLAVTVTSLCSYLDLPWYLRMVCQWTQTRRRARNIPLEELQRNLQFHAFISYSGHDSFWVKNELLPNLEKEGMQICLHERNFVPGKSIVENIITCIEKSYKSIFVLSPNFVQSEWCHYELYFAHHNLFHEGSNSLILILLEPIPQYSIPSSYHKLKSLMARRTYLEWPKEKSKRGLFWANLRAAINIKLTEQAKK
T2 sequence (O60603 21-784): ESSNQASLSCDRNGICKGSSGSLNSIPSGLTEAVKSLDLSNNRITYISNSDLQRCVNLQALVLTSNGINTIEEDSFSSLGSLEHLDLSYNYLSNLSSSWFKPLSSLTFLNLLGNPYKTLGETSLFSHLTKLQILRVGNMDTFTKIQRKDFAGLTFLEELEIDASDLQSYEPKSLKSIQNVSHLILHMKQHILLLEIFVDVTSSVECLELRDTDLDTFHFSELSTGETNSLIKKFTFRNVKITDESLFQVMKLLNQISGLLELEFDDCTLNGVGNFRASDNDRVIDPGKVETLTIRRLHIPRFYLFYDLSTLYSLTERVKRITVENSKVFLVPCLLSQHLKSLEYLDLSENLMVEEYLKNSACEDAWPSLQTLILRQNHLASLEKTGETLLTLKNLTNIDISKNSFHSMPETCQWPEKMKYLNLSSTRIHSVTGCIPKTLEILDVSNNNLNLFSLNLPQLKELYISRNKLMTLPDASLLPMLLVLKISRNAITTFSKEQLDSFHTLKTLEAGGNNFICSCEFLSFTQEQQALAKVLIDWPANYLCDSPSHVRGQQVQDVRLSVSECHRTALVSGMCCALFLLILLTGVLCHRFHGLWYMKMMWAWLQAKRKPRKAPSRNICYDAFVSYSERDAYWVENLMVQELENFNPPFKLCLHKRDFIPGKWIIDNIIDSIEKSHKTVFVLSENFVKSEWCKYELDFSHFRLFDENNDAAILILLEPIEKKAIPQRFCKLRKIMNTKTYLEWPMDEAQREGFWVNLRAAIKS
TLR4, sequence (O00206 24-839): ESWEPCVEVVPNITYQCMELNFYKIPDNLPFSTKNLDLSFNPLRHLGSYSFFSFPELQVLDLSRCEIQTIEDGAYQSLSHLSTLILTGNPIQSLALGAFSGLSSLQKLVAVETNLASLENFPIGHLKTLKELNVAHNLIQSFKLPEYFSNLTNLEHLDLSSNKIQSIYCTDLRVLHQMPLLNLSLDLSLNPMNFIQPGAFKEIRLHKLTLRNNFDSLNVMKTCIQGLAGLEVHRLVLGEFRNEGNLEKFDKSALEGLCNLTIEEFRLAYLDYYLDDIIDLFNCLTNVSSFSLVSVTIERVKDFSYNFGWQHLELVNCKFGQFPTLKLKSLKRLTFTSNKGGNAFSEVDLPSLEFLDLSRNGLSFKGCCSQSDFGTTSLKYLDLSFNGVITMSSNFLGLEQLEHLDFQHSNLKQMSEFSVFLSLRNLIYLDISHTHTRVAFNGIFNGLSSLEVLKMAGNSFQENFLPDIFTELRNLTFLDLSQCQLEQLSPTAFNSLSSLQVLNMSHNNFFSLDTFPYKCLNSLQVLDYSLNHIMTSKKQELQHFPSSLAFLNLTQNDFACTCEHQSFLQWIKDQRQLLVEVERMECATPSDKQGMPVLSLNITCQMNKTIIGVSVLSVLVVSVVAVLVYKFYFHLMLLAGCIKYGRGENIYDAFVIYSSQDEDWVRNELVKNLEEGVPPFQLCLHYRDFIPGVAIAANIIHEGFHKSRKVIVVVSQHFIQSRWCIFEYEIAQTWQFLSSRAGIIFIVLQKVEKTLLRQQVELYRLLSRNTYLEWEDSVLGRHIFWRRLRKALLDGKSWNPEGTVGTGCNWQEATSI
TLR4, sequence (Q9Y6Y9 19-160 partner): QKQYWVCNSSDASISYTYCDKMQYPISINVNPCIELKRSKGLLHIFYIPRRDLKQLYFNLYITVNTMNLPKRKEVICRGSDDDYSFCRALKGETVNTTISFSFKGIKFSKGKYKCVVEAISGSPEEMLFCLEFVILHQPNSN

With `Cc1cc(N2CCc3c(c(C)nn3CC34CCC(NC(=O)[C@@H]5COCCN5)(CC3)CC4)C2)c2cnn(C)c2n1` [MHV370, (S)-N-(4-((5-(1,6-dimethyl-1H-pyrazolo[3,4-b]pyridin-4-yl)-3-methyl-4,5,6,7-tetrahydro-1H-pyrazolo[4,3-c]pyridin-1-yl)methyl)bicyclo[2.2.2]octan-1-yl)morpholine-3-carboxamide], at TLR4, the “interference with cytokine secretion, TLR4 agonist” value is “did not significantly interfere”. Besides, the IC50 (usually the point on the concentration scale where inhibition reaches its midpoint) at TLR7 [1] is 4.1 ± 0.4 nM; against TLR9 [5] it was greater than 10000 nM; against TLR9 [6] it was 1300 nM. Besides, the “interference with cytokine secretion, TLR1/2 agonist” value on TLR1/2 [2] was “did not significantly interfere”. On TLR7 [3], the “ssRNA-driven IFN-α responses from pDCs” value was “blocked”. Also, the “interference with TLR1/2-driven activity” value on TLR1/2 [4] is “did not interfere”. Besides, the “functional inhibition of TLR9” value at TLR9 [5] (mouse blood, up to 10 μM) is reported as “did not show functional inhibition”.
